Values joined by “and” are separate entries in the source; they are usually repeats but may differ in a detail not shown here. Equal values may be shown once.
Experiments:
[1] = target: T1, Hemoglobin HbA (Homo sapiens) (UniProt P69905+P68871); assay: Ratio of compound modified hemoglobin aggregation […]; format: functional
[2] = target: T1, Hemoglobin HbA (Homo sapiens); assay: Affinity towards oxygen by hemoglobin after modification by compound; format: functional
[3] = target: Hemoglobin subunit alpha (Homo sapiens) (UniProt P69905); assay: Percent modification of human Hemoglobin alpha (100 uM) after 3h of incubation
Chain of Hemoglobin subunit alpha (Homo sapiens) (P69905 whole entry): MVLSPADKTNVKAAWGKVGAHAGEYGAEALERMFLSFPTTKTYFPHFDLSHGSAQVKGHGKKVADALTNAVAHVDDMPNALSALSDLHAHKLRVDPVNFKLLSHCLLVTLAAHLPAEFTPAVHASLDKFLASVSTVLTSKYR
Method in brief: (§1)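 HbA·CO at 100 μM final (tetramer) reacted with isothiocyanate at a 2:1 compound:Hb molar ratio in 50 mM ammonium acetate, pH 7.3, with 2% DMSO or buffer alone, for 3 h at 37 °C. An aliquot was diluted in acetonitrile/water with 0.2% formic acid and analysed by electrospray MS to give percent modified α- and β-subunit. Some compounds were run in triplicate.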

[4] = target: Hemoglobin subunit beta (Homo sapiens) (UniProt P68871); assay: Percent modification of human Hemoglobin beta (100 uM) after 3h of incubation; method in brief: as §1
Chain of Hemoglobin subunit beta (Homo sapiens) (P68871 2-147 limits assumed): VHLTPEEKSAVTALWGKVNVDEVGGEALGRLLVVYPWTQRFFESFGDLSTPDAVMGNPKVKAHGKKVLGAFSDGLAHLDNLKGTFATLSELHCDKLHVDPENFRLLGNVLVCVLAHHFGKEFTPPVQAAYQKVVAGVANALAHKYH

[5] = target: T1, Hemoglobin HbA (Homo sapiens); assay: Inhibition of sickle hemoglobin aggregation using standard saturation solubility (CSAT) assay; format: functional
Method in brief: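 Saturation solubility (Csat) of deoxy HbS or inhibitor-modified HbS in 50 mM phosphate, pH 7.0. CO is removed by photodissociation under oxygen. HbSO2 at 35 g/dL is deoxygenated on ice with 0.9 M sodium dithionite solution, then centrifuged 1 h at 30 °C. Supernatant Hb is measured spectrophotometrically, and activity is expressed as the solubility increase over the unmodified HbS control.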

[6] = target: Hemoglobin subunit alpha (Homo sapiens) (UniProt P69905); assay: Percent modification of human hemoglobin alpha (100 uM) after 3h of incubation; method in brief: as §1
[7] = target: Hemoglobin subunit alpha (Homo sapiens) (UniProt P69905); assay: Percent modification of alpha-subunit of human hemoglobin (100 uM) after 3h of incubation; method in brief: as §1

T1 sequence (P68871 2-147 partner limits assumed): as the sequence (P68871 2-147 limits assumed) above
T1 sequence (P69905 2-142 limits assumed): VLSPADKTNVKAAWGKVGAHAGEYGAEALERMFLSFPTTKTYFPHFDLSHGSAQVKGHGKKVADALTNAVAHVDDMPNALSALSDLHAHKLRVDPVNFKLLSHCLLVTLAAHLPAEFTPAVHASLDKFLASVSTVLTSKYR

Row | Modification [4] | Modification [6] | SMILES | Csat/Co [1] | Co [2] | Modification [3] [%] | Csat [5] | Modification [7] [%]
1 | 8% |  | N#CSc1ccc(O)cc1 |  |  | 51 |  | 
2 | 13% | 42% | N#CSc1ccc(CC(=O)O)cc1 |  |  |  |  | 
3 | 24% | 0% | N#CSCCCN1CCCC1=O |  |  |  |  | 
4 |  |  | CN(C)CCCCSC#N | 1.23 and 1.22 and 1.27 | 15.3 g/dL and 15.6 g/dL and 15.1 g/dL |  | 18.8 g dl-1 and 19.1 g dl-1 (2×) | 
5 | 3% | 35% | N#CSc1ccc(C(=O)O)c(O)c1 |  |  |  |  | 
6 |  |  | CN(C)CCCCCSC#N | 1.34 and 1.35 and 1.37 | 15.9 g/dL and 15 g/dL and 15.1 g/dL |  | 21.3 g/dL and 20.2 g/dL and 20.7 g/dL | 
7 | 18% | 0% | N#CSC1CCC(O)CC1 (stereo not given) |  |  |  |  | 
8 | 17% and 16% and 15% | 36% and 42% | CCN(CC)CCNC(=O)c1ccc(SC#N)cc1 |  |  | 40 |  | 
9 |  |  | CCN(CC)CCCCCSC#N | 1.33 and 1.36 and 1.35 | 15.9 g/dL and 15 g/dL and 15.1 g/dL |  | 21.1 g dl-1 and 20.4 g dl-1 (2×) | 
10 |  |  | CCN(CC)CCSC#N | 1.24 and 1.22 (2×) | 17 g/dL and 16.2 g/dL and 16.5 g/dL |  | 21 g/dL and 19.8 g/dL and 20.1 g/dL | 
11 |  |  | N#CSCCCCCO | 1.11 | 17 g/dL |  | 18.8 g/dL | 
12 |  |  | CCN(CC)CCCCSC#N | 1.3 (2×) and 1.27 | 15.9 g/dL and 15 g/dL and 15.1 g/dL |  | 20.7 g/dL and 19.1 g/dL and 19.7 g/dL | 
13 | 58% | 6% | N#CSCc1ccncc1 |  |  |  |  | 
14 |  |  | N#CSCCN1CCCCC1 | 1.24 (2×) and 1.23 | 16.8 g/dL and 16.4 g/dL and 16.5 g/dL |  | 20.9 g/dL and 20.1 g/dL and 20.5 g/dL | 
15 | 24% | 7% | N#CSCCc1c[nH]c2ccccc12 |  |  |  |  | 

Row | SMILES | Modification [4] | Modification [6] | Csat/Co [1] | Co [2] | Modification [3] [%] | Csat [5] | Modification [7] [%]
16 | CN(C)c1ccc(SC#N)cc1 | 10% |  | 1.07 | 17 g/dL | 48 | 18.2 g/dL | 
17 | COC(CSC#N)OC | 33% | 11% | 1.07 (2×) and 1.04 | 17 g/dL and 16.2 g/dL and 16.5 g/dL |  | 18.2 g/dL and 17.4 g/dL and 17.3 g/dL | 
18 | N#CSCCCn1ccnc1 | 13% | 7% | 1.21 and 1.15 and 1.18 | 17 g/dL and 16.2 g/dL and 16.5 g/dL |  | 20.6 g/dL and 18.6 g/dL and 19.6 g/dL | 
19 | CCN(CC)CCCSC#N | 37% | 0% | 1.24 and 1.2 and 1.22 | 16.1 g/dL and 16.3 g/dL and 16.2 g/dL |  | 19.9 g/dL and 19.6 g/dL and 19.7 g/dL | 
20 | N#CCCSC#N | 21% | 10% | 1.08 and 1.1 and 1.09 | 16.1 g/dL and 16.3 g/dL and 16.2 g/dL |  | 17.4 g/dL and 17.8 g/dL and 17.7 g/dL | 
21 | N#CSc1ccc(CCO)cc1 | 8% and 9% (2×) | 72% | 1.1 | 17 g/dL | 66 | 18.7 g/dL | 72

— ChEMBL document CHEMBL1136727, “Regioselective covalent modification of hemoglobin in search of antisickling agents” (J Med Chem, 2003)
